# Experimental data: ChEMBL document CHEMBL1165928, “Synthesis and structure-activity relationships of 2-acylamino-4,6-diphenylpyridine derivatives as novel antagonists of GPR54” (Bioorg Med Chem, 2010)
# pIC50: −log10 of the molar value.
# Tests used:
# KiSS-1 receptor [1] = molecular target: T1, KiSS-1 receptor (Homo sapiens, UniProt Q969F8); settings: CHO, 10 uM
# KiSS-1 receptor [2] = molecular target: T1, KiSS-1 receptor; assay: Displacement of [125I]metastin(40-54) from human GPR54 receptor expressed in CHO cells after 60 mins by scintillation counting; format: cell-based
# Procedure, shortened: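 Membranes came from CHO h175-KB34 cells stably expressing human GPR54, harvested at ≤50% confluency, homogenized with protease inhibitors, pelleted and stored at −80 °C. Binding used 135 pM 125I-metastin(40-54) in pH 7.4 Tris/Mg acetate/EGTA buffer with 1 mg/ml BSA, 60 min at 25 °C. Samples were filtered on 0.3% PEI-treated GF/C plates, washed three times, and filter radioactivity was counted.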
# KiSS-1 receptor [3] = molecular target: T1, KiSS-1 receptor; assay: Antagonist activity at human GPR54 receptor expressed in CHO cells assessed as inhibition of metastin(40-54)-induced intracellular calcium mobilization by FLIPR assay; format: functional, cell-based
# Procedure, shortened: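 Human GPR54 cell lines h175-KB33 and h175-16 were plated at 30,000 cells/well and cultured overnight. They were loaded 60 min at 37 °C with Fluo-3AM, 1.25 mM probenecid and 0.04% Pluronic F-127 in pH 7.4 Hepes salt buffer with 0.1% BSA, then washed. Ca2+ was read by FLIPR. Agonist was metastin(40-54) at 30 nM (h175-KB33) or 100 pM (h175-16).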
# T1 sequence (Q969F8 whole entry): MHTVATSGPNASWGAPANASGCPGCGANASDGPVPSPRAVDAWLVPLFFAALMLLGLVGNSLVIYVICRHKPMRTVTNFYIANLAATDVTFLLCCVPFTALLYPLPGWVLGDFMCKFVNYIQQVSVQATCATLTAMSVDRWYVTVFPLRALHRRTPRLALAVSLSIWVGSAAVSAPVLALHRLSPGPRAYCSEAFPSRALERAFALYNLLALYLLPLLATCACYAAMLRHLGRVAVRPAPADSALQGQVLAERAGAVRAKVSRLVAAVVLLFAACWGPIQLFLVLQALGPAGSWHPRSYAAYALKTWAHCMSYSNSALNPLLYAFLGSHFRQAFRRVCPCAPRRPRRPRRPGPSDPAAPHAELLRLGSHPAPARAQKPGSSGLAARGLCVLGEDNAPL
Structure (SMILES),inhibition (KiSS-1 receptor [1]) [%],pIC50 (KiSS-1 receptor [2]),pIC50 (KiSS-1 receptor [3])
N#Cc1c(-c2cccc(CO)c2)cc(-c2ccccc2O)nc1NC(=O)c1cccs1,58,5.82,–
Cc1c(-c2ccccc2O)nc(NC(=O)c2ccco2)c(C#N)c1-c1cccc(NC(=O)CCN)c1,–,5.92,–
N#Cc1c(-c2cccc(NC(=O)CCN)c2)cc(-c2ccc(Cl)cc2O)nc1NC(=O)c1cccs1,–,8.01,5.39
CC(C)(CN)NC(=O)c1cccc(-c2cc(-c3ccccc3O)nc(NC(=O)c3ccco3)c2C#N)c1,–,7.82,–
N#Cc1c(-c2cccc(C(=O)NCCN)c2)cc(-c2ccc(F)cc2O)nc1NC(=O)c1ccco1,–,8.10,6.18
N#Cc1c(-c2cccc(N)c2)cc(-c2ccccc2O)nc1NC(=O)c1cccs1,–,5.68,–
CC(C)(CN)CNC(=O)c1cccc(-c2cc(-c3ccc(F)cc3O)nc(NC(=O)c3ccco3)c2C#N)c1,–,7.96,5.60
N#Cc1c(-c2cccc(C(=O)NCCN)c2)cc(-c2ccccc2O)nc1NC(=O)c1cccs1,–,7.35,5.29
N#Cc1c(-c2cccc(CN)c2)cc(-c2ccccc2O)nc1NC(=O)c1cccs1,–,6.24,–
N#Cc1c(-c2cccc(NC(=O)CCN)c2)cc(-c2ccccc2N)nc1NC(=O)c1ccccc1,–,6.05,–
COc1ccc(C(=O)Nc2nc(-c3ccccc3O)cc(-c3cccc(C(=O)NCCN)c3)c2C#N)cc1,–,7.51,–
N#Cc1c(-c2cccc(NC(=O)CCCN)c2)cc(-c2ccccc2O)nc1NC(=O)c1cccs1,–,7.47,5.85
N#Cc1c(-c2cccc(C(=O)O)c2)cc(-c2ccccc2O)nc1NC(=O)c1cccs1,–,5.00,–
COc1ccccc1C(=O)Nc1nc(-c2ccccc2O)cc(-c2cccc(C(=O)NCCN)c2)c1C#N,–,7.35,–
N#Cc1c(-c2cccc(NC(=O)CCN)c2)cc(-c2ccccc2O)nc1NC(=O)c1ccccc1,–,7.29,4.62
COc1ccccc1-c1cc(-c2cccc(N)c2)c(C#N)c(NC(=O)c2cccs2)n1,–,< 4.52,–
N#Cc1c(-c2cccc(NC(=O)CCN)c2)cc(-c2ccccc2O)nc1NC(=O)c1cccs1,–,7.68,5.96
COc1ccccc1C(=O)Nc1nc(-c2ccccc2O)cc(-c2cccc(C(=O)NC(C)(C)CN)c2)c1C#N,–,7.49,–
N#Cc1c(-c2cccc(NC(=O)CCN)c2)cc(-c2ccc(F)cc2O)nc1NC(=O)c1ccco1,–,8.43,6.34
Cc1ccc(-c2cc(-c3cccc(NC(=O)CCN)c3)c(C#N)c(NC(=O)c3cccs3)n2)c(O)c1,–,7.92,6.04
N#Cc1c(-c2cccc(NC(=O)CCN)c2)cc(-c2ccc(F)cc2O)nc1NC(=O)c1cccs1,–,8.13,5.44
N#Cc1c(-c2cccc(NC(=O)CN)c2)cc(-c2ccccc2O)nc1NC(=O)c1cccs1,–,7.29,5.55
N#Cc1c(-c2cccc(NC(=O)CCN)c2)cc(-c2cc(Cl)ccc2O)nc1NC(=O)c1cccs1,–,6.31,–
COc1ccc(-c2cc(-c3cccc(NC(=O)CCN)c3)c(C#N)c(NC(=O)c3ccccc3)n2)c(O)c1,–,6.92,–
N#Cc1c(-c2ccccc2C(=O)NCCN)cc(-c2ccccc2O)nc1NC(=O)c1cccs1,–,4.48,–
N#Cc1c(-c2cccc(C(=O)NCCN)c2)cc(-c2ccccc2O)nc1NC(=O)c1ccco1,–,7.85,–
N#Cc1c(-c2ccc(C(=O)NCCN)cc2)cc(-c2ccccc2O)nc1NC(=O)c1cccs1,–,6.92,–
COc1ccc(C(=O)Nc2nc(-c3ccccc3O)cc(-c3cccc(C(=O)NC(C)(C)CN)c3)c2C#N)cc1,–,7.49,–
COc1ccc(O)c(-c2cc(-c3cccc(NC(=O)CCN)c3)c(C#N)c(NC(=O)c3cccs3)n2)c1,–,6.32,–
N#Cc1c(-c2cccc(NC(=O)CCN)c2)cc(-c2ccc(Br)cc2O)nc1NC(=O)c1cccs1,–,7.72,5.20
